Experiments:
human ACE2 = settings: ref Wang et al. [2024], Joshi et al. [2016]; cited from earlier work
human testicular ACE = settings: ref Wang et al. [2024], Joshi et al. [2016]; cited from earlier work
[1] = target: bovine carboxypeptidase A; settings: ref Wang et al. [2024], Joshi et al. [2016]; cited from earlier work
ACE2 = ACE2 (Homo sapiens, UniProt Q9BYF1); assay: In vivo biodistribution studies; parameters: species or system humanized ACE2 mice; settings: 30 min after injection, i.v. tail vein 3.7 MBq/kg, mean ± SD, n = 3
Procedure, shortened: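 Male humanized ACE2 knock-in mice (C57BL/6 background, 6 weeks old) under 1.5% isoflurane, kept warm, received the ¹⁸F-labelled test compound by lateral tail vein and were killed by cervical dislocation 30 min later. Organs were weighed and gamma-counted, decay-corrected to euthanasia, and reported as %ID/g. Anti-ACE2 IHC AOD (integrated optical density/area) was linearly regressed against %ID/g.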

ACE2, sequence (Q9BYF1 18-805): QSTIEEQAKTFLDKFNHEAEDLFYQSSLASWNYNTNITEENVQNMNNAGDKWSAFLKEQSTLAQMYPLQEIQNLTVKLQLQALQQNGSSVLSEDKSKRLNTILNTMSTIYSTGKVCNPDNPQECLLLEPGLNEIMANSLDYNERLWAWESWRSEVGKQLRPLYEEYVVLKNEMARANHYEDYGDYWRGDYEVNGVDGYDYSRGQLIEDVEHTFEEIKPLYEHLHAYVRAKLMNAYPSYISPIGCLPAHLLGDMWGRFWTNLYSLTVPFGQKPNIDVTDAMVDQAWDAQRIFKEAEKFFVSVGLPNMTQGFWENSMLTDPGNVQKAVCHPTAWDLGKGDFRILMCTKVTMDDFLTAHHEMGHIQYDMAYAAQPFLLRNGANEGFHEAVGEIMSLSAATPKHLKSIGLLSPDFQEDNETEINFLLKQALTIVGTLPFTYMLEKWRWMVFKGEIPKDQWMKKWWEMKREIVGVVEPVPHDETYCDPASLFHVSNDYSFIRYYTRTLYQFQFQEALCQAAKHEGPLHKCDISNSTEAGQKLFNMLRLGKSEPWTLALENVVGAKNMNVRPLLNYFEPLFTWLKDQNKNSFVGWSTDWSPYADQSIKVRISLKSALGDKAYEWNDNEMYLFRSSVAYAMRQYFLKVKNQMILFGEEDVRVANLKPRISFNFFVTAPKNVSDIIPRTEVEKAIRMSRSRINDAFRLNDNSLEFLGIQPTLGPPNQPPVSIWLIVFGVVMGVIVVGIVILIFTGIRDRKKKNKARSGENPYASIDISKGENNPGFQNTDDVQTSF

CC(C)C[C@H](N[C@@H](Cc1cncn1Cc1cc(Cl)cc(Cl)c1)C(=O)O)C(=O)O [MLN-4760]
IC50 (human ACE2): 0.44 nM
IC50 (human testicular ACE): > 100 µM
IC50 [1]: 27 µM

CC(C)C[C@H](N[C@@H](Cc1cncn1Cc1cc([18F])cc(Cl)c1)C(=O)O)C(=O)O [^18F-MLN-4760]
Tissue uptake, Belly fat (ACE2): 0.48 ± 0.45 %ID/g
Tissue uptake, Cerebellum (ACE2): 0.40 ± 0.22 %ID/g
Tissue uptake, Cerebrum (ACE2): 3.18 ± 4.31 %ID/g
Tissue uptake, Eyeball (ACE2): 2.84 ± 0.74 %ID/g
Tissue uptake, Heart (ACE2): 3.26 ± 0.28 %ID/g
Tissue uptake, Kidneys (ACE2): 4.73 ± 0.58 %ID/g
Tissue uptake, Large intestine (ACE2): 3.34 ± 1.88 %ID/g
Tissue uptake, Liver (ACE2): 2.31 ± 0.77 %ID/g
Tissue uptake, Lung (ACE2): 2.49 ± 1.09 %ID/g
Tissue uptake, Medulla (ACE2): 1.83 ± 0.27 %ID/g
Tissue uptake, Muscle (ACE2): 2.27 ± 0.75 %ID/g
Tissue uptake, Oesophagus (ACE2): 11.32 ± 4.13 %ID/g
Tissue uptake, Parotid (ACE2): 1.93 ± 0.79 %ID/g
Tissue uptake, Shoulder fat (ACE2): 2.84 ± 1.56 %ID/g
Tissue uptake, Small intestine (ACE2): 2.74 ± 0.90 %ID/g
Tissue uptake, Spleen (ACE2): 1.58 ± 2.11 %ID/g
Tissue uptake, Stomach (ACE2): 3.34 ± 2.71 %ID/g
Tissue uptake, Testicles (ACE2): 2.91 ± 1.95 %ID/g

Source: article PMC11612064 (EJNMMI Radiopharmacy and Chemistry, 2024)
